Only a selection was taken, and hits are over-represented in it overall.
G6PDH CS – inhibits Leuconostoc G6PDH, flagging false hits in G6PDH-based assays | Purified L. mesenteroides G6PDH, diaphorase/resazurin coupled fluorescence, 45 min | inhibition, % at 5 µM | 200,000 compounds, 0.12% hits
DTT redox prof – compounds producing H2O2 with reducing agent – biochemical, NIH compound library profiling, artefact control for MLSCN library redox annotation, primary screen. activation, % at 10 µM. 200,000 compounds, 0.03% hits. DTT-dependent redox cycling H2O2, phenol red/HRP absorbance; 100% = 100 µM peroxide control, 0% = buffer. AID 878;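 active = activation of at least 50% relative to the plate's high and low controls in the primary single-dose screen; inactive = activation below 50%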;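 also: compound incubated with DTT at 0.8 mM final as the reducing agent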
L major viab – inhibitors of Leishmania major promastigote growth; inhibition, % at 10 µM; 200,000 compounds, 9% hits; AID 1063; Leishmania major promastigotes, resazurin fluorescence viability;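 also: promastigotes grown with compound for 44 hours at 28 °C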
PfG6PD inh – PfG6PD (Plasmodium falciparum) enzyme inhibition. inhibition, % at 20 µM. 350,000 compounds, 0.78% hits. PfGluPho enzyme, NADPH resazurin-diaphorase fluorescence;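 active = inhibition reaching at least a set limit at 20 µM in the primary screen, cut at about 59% in these data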;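 also: 0% = DMSO wells with substrate and 100% = DMSO wells lacking glucose-6-phosphate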
Diaph act CS – diaphorase activation or chemical reduction counter-screen | Diaphorase/resazurin coupled assay, resorufin fluorescence, 16 min; stronger effect = higher value; 1 = vehicle wells, 0 = NADH-free wells | activation factor at 20 µM | 190,000 compounds, 0.005% hits;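 active = diaphorase activity raised at least twofold by the compound at 20 µM; inactive = activation factor below 2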
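Material: purified diaphorase enzyme from Clostridium kluyveri / Medium: HEPES pH 7.4 buffer with MgCl2 and Tween 20 / Schedule: enzyme reaction of 16 min at room temperature / Measured by: resorufin fluorescence, excitation 544 nm, emission 590 nm / Evaluation: rise in resorufin formation, marking diaphorase activation or chemical reduction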
Diaphorase inh – counter-screen for diaphorase-based assays: diaphorase inhibitors and chemical oxidizers. 190,000 compounds, 0.69% hits. diaphorase resazurin-to-resorufin fluorescence, NADH, 16 min; bacterial (C. kluyveri) enzyme, not human. inhibition, % at 20 µM;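 active = primary screen inhibition at 20 µM above a set limit, cut at about 50% in these data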;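 also: plate controls were DMSO with full reaction for no effect and wells lacking NADH for full effect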
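controls = No-NADH positive control and DMSO neutral control | system = Clostridium kluyveri diaphorase enzyme | timing = reaction incubation of 16 min at room temperature | signal = resorufin fluorescence 544/590 nm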
Starred values were filed as active, the others as inactive; / = not tested or not shown. Rule as the data show it, unless noted: active = inhibition above about 50%; inactive = the rest.

SMILES	G6PDH CS	DTT redox prof	L major viab	PfG6PD inh	Diaph act CS	Diaphorase inh
Cc1ccc(NC(=O)c2ccc([N+](=O)[O-])o2)c(C)c1	15	0	94*	8	0.9	11
Cc1ccc(-n2c(C)cc(/C=C3/C(=N)N4C(c5ccccc5)=CSC4=NC3=O)c2C)cc1	15	0	5	0	0.8	16
Cc1cc(C)c2c(N)c(C(=O)c3ccccc3Cl)sc2n1	/	/	/	21	/	/
CNC(=O)NC(=O)C(C)OC(=O)CCCc1nc2ccccc2s1 (stereo not drawn)	2	-2	7	-9	0.9	5
Cn1c(CNC(=O)CNC(=O)c2cccc(F)c2)cc(=O)n(C)c1=O	/	/	/	-7	/	/
CCN1c2ccccc2-c2nc3ccccc3n2C1c1cccs1 (stereo not drawn)	3	0	96*	16	0.8	24
COc1ccc(N(CC(C)C)S(=O)(=O)c2nnc(NC(=O)c3ccco3)s2)cc1	/	/	/	-36	/	/
COc1ccccc1-c1nn2c(-c3ccco3)nnc2s1	12	0	67*	17	0.8	22
CCC(CO)NCc1ccc(OC2CCCC2)cc1 (stereo not drawn)	4	-3	86*	-20	1.1	-9
CSCCC(NC(=O)COc1ccccc1)C(=O)NCC(C)(C)N1CCOCC1 (stereo not drawn)	/	/	/	4	/	/
COC(=O)c1c(NC(=O)CN2CCC3(O)CCCCC3C2c2ccccc2OC)sc(C)c1C (stereo not drawn)	-1	0	49	4	0.8	22
Cc1cccc(NC(=S)N2CCN(c3ccc(F)cc3)CC2)c1	25	0	16	-9	1	0
O=C(NC1=NCCS1)c1sc2ccccc2c1Cl	-20	-3	-1	32	0.9	12
COc1cccc(NC(=S)N2CCn3cccc3C2c2cccnc2)c1 (stereo not drawn)	18	-3	88*	0	0.9	5
S=c1[nH]nc(-c2ccc3ncccc3c2)n1-c1ccc2c(c1)OCCO2	-12	-1	91*	36	0.9	12
O=C(Cn1cnc2c(nnn2Cc2ccccc2)c1=O)Nc1ccc2c(c1)OCCO2	/	/	/	-3	/	/
Cc1nc(N2CCC(C)CC2)c2c(C)c(C(=O)Nc3ccccc3C(F)(F)F)sc2n1	0	-1	51*	48	0.9	7
O=S(=O)(NCC(c1cccnc1)N1CCN(c2ccccc2)CC1)c1cc(F)ccc1F (stereo not drawn)	-10	1	97*	-6	0.8	20
CCOc1cc(/C=N/NC(=O)c2cccc([N+](=O)[O-])c2)ccc1OS(=O)(=O)c1ccccc1	2	-7	78*	5	0.9	10
CC(C)NC(=S)N1CCN(S(=O)(=O)c2cccc(C(F)(F)F)c2)CC1	2	5	95*	-25	0.8	15
CC(Sc1nnc(-c2ccccc2)c(-c2ccccc2)n1)C(=O)Nc1ncc(Cl)cc1Cl (stereo not drawn)	-11	0	49	20	0.5	53*
CC1CC(N(C(=O)c2ccc(Cl)cc2)c2ccccc2)c2ccccc2N1C(=O)c1ccco1 (stereo not drawn)	-2	0	57*	9	0.8	18
O=C(O)CC(NC(=O)c1ccncc1)c1ccccc1 (stereo not drawn)	11	0	-6	13	0.9	8
CCN1CCN(C(=O)c2ccc(CSc3ccc(C)cc3)cc2)CC1	10	-4	100*	-8	1	-3
CCC(CC)NC(=O)c1cc(S(=O)(=O)N2CCCCC2)ccc1N1CCOCC1	/	/	/	4	/	/
SMILES	G6PDH CS	DTT redox prof	L major viab	PfG6PD inh	Diaph act CS	Diaphorase inh
O=S(=O)(c1cccc(C(F)(F)F)c1)N1CCN(C(=S)NC2CC2)CC1	5	0	55*	3	0.9	15
CCOc1ccccc1NC(=S)NCc1ccco1	12	0	6	1	0.9	12
O=C(N/N=C/c1cc(Br)cc(Br)c1O)c1ccncc1	-10	0	96*	-30	0.5	52*
O=C(COc1ccc([N+](=O)[O-])cc1Cl)NCCc1ccccc1	2	0	46	-5	1	2
CC(C)c1nc(N2CCN(C(=O)c3ccccc3)CC2)c(C#N)c2c1COC(C)(C)C2	0	2	74*	9	0.8	19
COc1ccc(OC)c(NC(=O)CSc2nc3ccccc3cc2Cc2ccccc2)c1	4	13	82*	13	1	1
CCC1=NN2C(=N)/C(=C\c3ccc(OCc4cc(=O)n5nc(CC)sc5n4)c(OC)c3)C(=O)N=C2S1	0	-1	-4	-3	0.5	54*
CCOC(=O)C1CCN(CC(O)COCc2cccs2)CC1 (stereo not drawn)	5	0	79*	4	1	3
Cn1c(=N)n(CC(=O)c2ccc(Br)s2)c2ccccc21	7	-1	84*	14	0.9	7
CCC(=O)Nc1cccc(-n2nnnc2SCC(=O)c2ccc(C)c(C)c2)c1	-22	0	99*	31	0.8	19
CCOc1cccc(CNc2ccc(O)cc2)c1OCc1ccccc1Cl	5	1	99*	56	0.6	43
COc1ccc2cc(/C=N/O)c(Cl)nc2c1	5	0	-5	1	1.1	-6
O=C(NCCCN1CCN(c2cccc(Cl)c2)CC1)c1ccc(N2CCCC2=O)cc1	6	0	97*	-6	1	-2
COc1ccccc1NC(=O)CSc1nnc(C2CCCCC2)n1-c1ccccc1	/	/	/	-10	/	/
CCOc1ccccc1NC(=S)N(CCCN1CCOCC1)Cc1cn(C)c2ccccc12	-1	0	65*	5	1	0
COc1ccc(NC(=O)N(CCCN2CCOCC2)Cc2cccnc2)c(OC)c1	/	0	7	0	/	/
COc1cccc2c1OCC(CN1CCN(CCC(C)C)C(CCO)C1)=C2 (stereo not drawn)	1	-1	70*	-5	1	2
COc1ccc(CNC(=O)C2(c3ccc(Cl)cc3)CC2)cc1	0	0	4	-10	0.8	19
Cc1ccc(SCC(=O)OC(C)C(=O)NCc2ccccc2)cc1C (stereo not drawn)	/	/	/	-4	/	/
Nc1ccc(N=Nc2ccccc2O)c(N)c1	/	/	/	2	/	/

Compound activity: PubChem, several laboratories
